Results from ChEMBL document CHEMBL5038573, “Total Synthesis of Laucysteinamide A, a Monomeric Congener of Somocystinamide A” (J Nat Prod, 2021).

Experiments:
[1] = (§1) Toxicity in brine shrimp assessed as induction of lethality incubated for 24 hrs by microscopic analysis; type: organism-based, Artemia salina; settings: Artemia salina (brine shrimp)
NCI-H460 = experiment: Cytotoxicity against human NCI-H460 cells assessed as cell growth inhibition incubated for 48 hrs by MTT assay; type: functional, cell-based
Outline: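 NCI-H460 cells seeded at 6.66 × 10³ cells/mL in RPMI 1640 with FBS and grown 24 h (37 °C, 5% CO₂). Nine half-log dilutions (top 127–300 μM) added, final 1% v/v DMSO and PEG400, six replicates per concentration. After 48 h, MTT for 25 min, then dissolved in DMSO and read at 570 and 630 nm.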

Artemia salina = experiment: as §1; type: organism-based
A549 = experiment: Cytotoxicity against human A549 cells assessed as cell growth inhibition incubated for 48 hrs by MTT assay; type: functional, cell-based; settings: A549, 48 h
[2] = Homo sapiens, NCI-H460, 48 h, read-out: IC50

Row | SMILES | IC50 at 24 h [1] [µM] | IC50 (NCI-H460; [2]) [µM] | IC50 (Artemia salina) | IC50 (A549) [nM] | IC50 (NCI-H460; nci-h460)
1 | C=CC/C=C/N(C)C(=O)CCC | > 100 | > 248 | – | – | –
2 | C=CC/C=C/N(C)C(=O)CCCCCCCCCC/C=C/[C@@H]1CSC(C)=N1 | > 100 | 20 | – | – | –
3 | CCC/C=C/N(C)C(=O)CCCCCCCCCC/C=C/[C@@H]1CSC(C)=N1 | – | 33 | Not Active | – | –
4 | C=CC/C=C/N(C)C(=O)CCCCCCCC/C=C/[C@H](CSSC[C@@H](/C=C/CCCCCCCCC(=O)N(C)/C=C/CC=C)NC(C)=O)NC(C)=O | > 130 | – | – | 46 | Not Active
5 | C=CC/C=C/N(C)C(=O)c1ccccc1 | > 100 | > 300 | – | – | –
